Measurements taken from ChEMBL document CHEMBL2417386, “Novel conjugated quinoline-indoles compromise Plasmodium falciparum mitochondrial function and show promising antimalarial activity” (J Med Chem, 2013).

Legend:
[1] = system: Plasmodium falciparum; assay: Antimalarial activity against mid to late trophozoite stage of Plasmodium falciparum 3D7 infected in RBC assessed as nonviable parasite at 3 uM after 0.5 hrs by SYTO 61 staining-based flow cytometric analysis relative to untreated control; type: functional
[2] = system: Plasmodium falciparum; assay: Antimalarial activity against mid to late trophozoite stage of Plasmodium falciparum 3D7 infected in RBC assessed as abnormal mitochondria at 3 uM after 0.5 hrs by MitoTracker Red CMXRos-based fluorescence microscopic analysis relative to untreated control; type: functional
[3] = system: Plasmodium falciparum; assay: Gametocytocidal activity against synchronous stage 4 to 5 of transgenic Plasmodium falciparum NF54 gametocyte harboring pfs16 promoter assessed as parasite viability after 72 hrs by MitoTracker Red CMXRos-based assay; type: functional, organism-based; conditions: NF54, 72 h
[4] = system: Plasmodium falciparum; assay: Antimalarial activity against Plasmodium falciparum 3D7 infected in RBC assessed as growth inhibition after 48 hrs by SYBR Green-I fluorescence assay; type: functional, organism-based; conditions: 3D7, 48 h
Procedure, shortened: (§1)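 Parasite-infected red cells exposed to compound for 48 h; growth read by SYBR Green-I fluorescence; IC50 derived. Where a ± is given, it is the standard deviation of three individual experiments.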

[5] = Inhibition of beta-hematin formation after 24 hrs by spectrophotometric analysis in presence of nonidet P40; type: functional
[6] = system: Plasmodium falciparum; assay: Gametocytocidal activity against synchronous stage 1 to 3 of transgenic Plasmodium falciparum NF54 gametocyte harboring pfs16 promoter assessed as parasite viability after 72 hrs by luciferase reporter gene assay; type: functional, organism-based; conditions: NF54, 72 h
[7] = system: Plasmodium falciparum; assay: Antimalarial activity against mid to late trophozoite stage of Plasmodium falciparum 3D7 infected in RBC assessed as nonviable parasite at 0.6 uM after 0.5 hrs by SYTO 61 staining-based flow cytometric analysis relative to untreated control; type: functional
[8] = system: Plasmodium falciparum; assay: Antimalarial activity against Plasmodium falciparum K1 infected in RBC assessed as growth inhibition after 48 hrs by SYBR Green-I fluorescence assay; type: functional, organism-based; conditions: K1, 48 h; procedure, shortened: as §1
[9] = Dissociation constant, pKa of the compound at 50 uM by spectrophotometric analysis; type: physicochemical
[10] = system: Plasmodium falciparum; assay: Antimalarial activity against mid to late trophozoite stage of Plasmodium falciparum 3D7 infected in RBC assessed as abnormal mitochondria at 15 uM after 0.5 hrs by MitoTracker Red CMXRos-based fluorescence microscopic analysis relative to untreated control; type: functional
[11] = system: Plasmodium falciparum; assay: Antimalarial activity against mid to late trophozoite stage of Plasmodium falciparum 3D7 infected in RBC assessed as abnormal mitochondria at 0.6 uM after 0.5 hrs by MitoTracker Red CMXRos-based fluorescence microscopic analysis relative to untreated control; type: functional
[12] = Selectivity index, ratio of IC50 for HEK293 cells to IC50 for Plasmodium falciparum 3D7 after 72 hrs; type: toxicity, cell-based; conditions: human, read-out: Ratio IC50
Procedure, shortened: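 Parasite (3D7) viability assay and HEK293 viability assay, each with a 72 h exposure. Index taken as the ratio of the IC50 values, HEK293 over 3D7.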

[13] = system: Plasmodium falciparum; assay: Antimalarial activity against mid to late trophozoite stage of Plasmodium falciparum 3D7 infected in RBC assessed as nonviable parasite at 15 uM after 0.5 hrs by SYTO 61 staining-based flow cytometric analysis relative to untreated control; type: functional

Nc1cc(/C=C/c2c[nH]c3ccccc23)nc2ccccc12
Activity [1]: 77%
Activity [2]: 66%
IC50 [3]: 1.4 µM
IC50 [4]: 0.2 µM
IC50 [5]: > 4000 µM
IC50 [6]: 0.37 µM
Activity [7]: 46%
IC50 [8]: 0.39 µM
pKa at 50 µM [9]: 9.5
Activity [10]: 93%
Activity [11]: 27%
selectivity ratio at 72 h [12]: 79
Activity [13]: 88%
